For 13 compounds, EC50, inhibition and Activity results are on record in ChEMBL document CHEMBL3112439, “Inhibition of long chain fatty acyl-CoA synthetase (ACSL) and ischemia reperfusion injury” (Bioorg Med Chem Lett, 2014).

Activity calls are given as the source filed them. The calls are words filed in the database; no cut-off is given here.

Test [1] can be described thus: Inhibition of ACSL in mouse solubilized bEND.3 cells using [14C]-palmitic acid as substrate after 2 mins by liquid scintillation spectrometric analysis. To be noted: BEND3, 2 min. The essentials: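 ACSL activity in solubilized bEND3 brain endothelial cells; reaction velocity measured across a range of inhibitor concentrations. EC50 obtained by fitting velocity vs. inhibitor concentration to a constrained three-parameter log(inhibitor) vs. response function.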

For test [2], the species on record is Mus musculus. Nature of the test: Inhibition of ACSL in mouse solubilized bEND.3 cells using [14C]-palmitic acid as substrate assessed as effect on total recovery of radioactive substrate at 1.5 uM after 2 hrs by liquid scintillation spectrometric analysis. The essentials: (§1)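 Intact bEND3 brain endothelial cells were labelled with [14C]-palmitic acid with inhibitor at a single concentration, against untreated control cultures. Radioactivity was measured in the extractable lipid fraction, the aqueous fraction and the medium, and total recovery was summed (lipid + aqueous + media). Lipid mass was expressed as % of control. Groups were compared with control by one-way ANOVA and Dunnett's test; n = 3 to 9 independent experiments.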

Test [3] is filed under the species Mus musculus. Nature of the test: Inhibition of ACSL in mouse solubilized bEND.3 cells using [14C]-palmitic acid as substrate assessed as increase in unincorporated radioactivity in media at 1.5 uM after 2 hrs by liquid scintillation spectrometric analysis. In outline: as §1
The species named for test [4] is Mus musculus. Nature of the test: Inhibition of ACSL in mouse solubilized bEND.3 cells using [14C]-palmitic acid as substrate assessed as decrease in radioactivity in aqueous layer at 1.5 uM after 2 hrs by liquid scintillation spectrometric analysis.
The species named for test [5] is Mus musculus. Nature of the test: Inhibition of ACSL in mouse […] bEND.3 cells assessed as inhibition of [14C]-palmitate incorporation into extractable lipids at 1.5 uM after 2 hrs by liquid scintillation spectrometric analysis. In outline: as §1
The species entered for test [6] is Mus musculus. The test can be described thus: Effect on mean extractable lipid mass in mouse bEND.3 cells at 1.5 uM relative to control. It counts as functional, cell-based. The essentials: as §1
Test [7] deals with Leukocyte. The test can be described thus: Inhibition of Sprague-Dawley rat leukocytes recruitment assessed as inhibition of cell extravasation in unbranched post-capillary venules of mesentery at 5 uM measured at 120 mins. It counts as functional, tissue-based. In outline: (§2)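 Recruitment was induced by L-NAME. Rolling, adhesion and extravasation were counted in post-capillary venules of the mesentery at 120 min. Compound was present at 5 or 50 μM, and vehicle-alone controls were run. Results are mean ± SEM of 3 to 7 independent experiments.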

In test [8] the test system is Leukocyte. The test can be described thus: Inhibition of Sprague-Dawley rat leukocytes recruitment assessed as inhibition of cell adhesion in unbranched post-capillary venules of mesentery at 5 uM measured at 120 mins. Type of test: functional, tissue-based. In outline:
as §2

Test [9] concerns Leukocyte. Nature of the test: Inhibition of Sprague-Dawley rat leukocytes recruitment assessed as inhibition of cell rolling in unbranched post-capillary venules of mesentery at 5 uM measured at 120 mins. Type of test: functional, tissue-based. The essentials:
as §2

Test [10] is filed under the species Mus musculus. Nature of the test: Effect on mean extractable lipid mass in mouse bEND.3 cells at 15 uM relative to control. Type of test: functional, cell-based. The essentials: (§3)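 In situ assay in intact bEND3 brain endothelial cells given [14C]-palmitic acid; test agents at 15 μM (triacsin C reference at 1.5 μM). Radioactivity measured in the extractable lipid fraction, the aqueous layer and the media, with total recovery summed (lipid + aqueous + media); lipid mass extracted also determined. Treated groups compared with control by one-way ANOVA and Dunnett's t test; n = 3 to 9 independent experiments.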

The species named for test [11] is Mus musculus. The test can be described thus: Inhibition of ACSL in mouse solubilized bEND.3 cells using [14C]-palmitic acid as substrate assessed as effect on total recovery of radioactive substrate at 15 uM after 2 hrs by liquid scintillation spectrometric analysis. The essentials: as §3
The species named for test [12] is Mus musculus. The test can be described thus: Inhibition of ACSL in mouse solubilized bEND.3 cells using [14C]-palmitic acid as substrate assessed as decrease in radioactivity in aqueous layer at 15 uM after 2 hrs by liquid scintillation spectrometric analysis.
Test [13] is filed under the species Mus musculus. The test can be described thus: Inhibition of ACSL in mouse solubilized bEND.3 cells using [14C]-palmitic acid as substrate assessed as increase in unincorporated radioactivity in media at 15 uM after 2 hrs by liquid scintillation spectrometric analysis. The essentials:
as §3

For test [14], the species on record is Mus musculus. The test can be described thus: Inhibition of ACSL in mouse […] bEND.3 cells assessed as inhibition of [14C]-palmitate incorporation into extractable lipids at 15 uM after 2 hrs by liquid scintillation spectrometric analysis. In outline:
as §3

Test [15] relates to Leukocyte. Nature of the test: Inhibition of Sprague-Dawley rat leukocytes recruitment assessed as inhibition of cell extravasation in unbranched post-capillary venules of mesentery at 50 uM measured at 120 mins. It counts as functional, tissue-based. The essentials:
(§4)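 Leukocyte recruitment induced by L-NAME, used as an ischemia model, in post-capillary venules of the mesentery. Rolling, adhesion and extravasation scored at 120 minutes with or without compound at 5 or 50 μM; vehicle-alone group included. Mean ± SEM of 3 to 7 independent experiments.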

The test system of test [16] is Leukocyte. The test can be described thus: Inhibition of Sprague-Dawley rat leukocytes recruitment assessed as inhibition of cell adhesion in unbranched post-capillary venules of mesentery at 50 uM measured at 120 mins. Type of test: functional, tissue-based. In outline: as §4
The test system of test [17] is Leukocyte. Nature of the test: Inhibition of Sprague-Dawley rat leukocytes recruitment assessed as inhibition of cell rolling in unbranched post-capillary venules of mesentery at 50 uM measured at 120 mins. It counts as functional, tissue-based. In outline:
as §4

`CCC/C=C/C/C=C/C=C/CNO`: the response in test [1] was half-maximal at 14.8 µM (EC50).
As to `C=CCCCCCCCCCn1oc(=O)[nH]c1=O`, the EC50 (in general, the concentration that produces a half-maximal response) in test [1] came to 9.04 µM.
Regarding `CCC/C=C/C/C=C/C=C/CN(O)/N=N/c1ccc(C(=O)O)cc1`, the EC50 in test [1] is 74.8 µM. Compared with the last compound, the EC50 is about 8.3-fold higher.
For `CCC/C=C/C/C=C/C=C/C=N/NN=O` [TRIACSIN C], the inhibition result in the test listed under Mus musculus [2], in the test filed under Mus musculus [3], in the test listed under Mus musculus [4], in the test listed under Mus musculus [5], in the test on Leukocyte [7] and in the test with Leukocyte [8] was “Active” throughout. The inhibition result in the test with Leukocyte [9] is “Active”. In addition, in the test filed under Mus musculus [6], the result was inactive. The response in test [1] was half-maximal at 0.358 µM (EC50).
For the compound `C=CCCCCCCCCCNc1ccc(C(=O)O)c(O)c1`, the outcome in the test listed under Mus musculus [10] was inactive. The inhibition result in the test filed under Mus musculus [11], in the test filed under Mus musculus [12], in the test listed under Mus musculus [13] and in the test filed under Mus musculus [14] was “Active” in each case. This compound also returned a 50% effective concentration (EC50) in test [1] of 6.88 µM.
Turning to `C=CCCCCCCCCCNO`, the outcome in the test listed under Mus musculus [10] was inactive. Moreover, the inhibition entry in the test with Leukocyte [15], with Leukocyte [16], with Leukocyte [17], in the test filed under Mus musculus [11], in the test listed under Mus musculus [12] and in the test listed under Mus musculus [13] was “Active” throughout. The inhibition entry in the test filed under Mus musculus [14] is “Active”. In test [1], a half-maximal effect (EC50) was put at 70.4 µM.
`C=CCCCCCCCCCN(O)/N=N/c1ccc(C(=O)O)cc1` returned an EC50 in test [1] of 73.1 µM.
On to `CCC/C=C/C/C=C/C=C/CNN1CCCS1(=O)=O`, for which, in test [1], a half-maximal response (EC50) required 164 µM.
Turning to `C=CCCCCCCCCCNc1ccc(C(=O)O)cc1`, the result in the test listed under Mus musculus [10] was inactive. The inhibition entry in the test listed under Mus musculus [11], in the test filed under Mus musculus [12], in the test filed under Mus musculus [13] and in the test filed under Mus musculus [14] was “Active” in each case. Further, the concentration giving a half-maximal response (EC50) in [1] amounted to 4.95 µM.
Regarding `CCC/C=C/C/C=C/C=C/CNc1ccc(C(=O)O)cc1`, in the test listed under Mus musculus [10], the result was inactive. Also, the inhibition entry with Leukocyte [15], in the test on Leukocyte [7], in the test on Leukocyte [16], in the test with Leukocyte [8], in the test with Leukocyte [17] and with Leukocyte [9] was “Active” throughout. In addition, the inhibition result in the test listed under Mus musculus [11], in the test listed under Mus musculus [12], in the test listed under Mus musculus [13] and in the test listed under Mus musculus [14] was “Active” in each case. This compound returned an EC50 in test [1] of 5.86 µM.
`CCC/C=C/C/C=C/C=N/N1CCCS1(=O)=O`: the result in the test listed under Mus musculus [10] was Active. The inhibition result in the test filed under Mus musculus [12] and in the test filed under Mus musculus [13] was “inactive” in each case. This compound yielded an EC50 in test [1] of 171 µM.
`CCC/C=C/C/C=C/CN(O)/N=N/c1ccc(C(=O)O)cc1`: the result in the test listed under Mus musculus [10] was inactive. Moreover, the inhibition entry in the test filed under Mus musculus [11], in the test filed under Mus musculus [12], in the test filed under Mus musculus [13] and in the test filed under Mus musculus [14] was “Active” throughout. The EC50 in test [1] came out at 26.9 µM.
For `CCC/C=C/C/C=C/C=C/Cn1oc(=O)[nH]c1=O`, the EC50 in test [1] turned out to be 53.5 µM.
